# Source: PubChem BioAssay (several laboratories)
# Hits are enriched below; roughly 4.2% of the tested compounds scored in any of these assays.
# TMEM16A act: activators or potentiators of mouse TMEM16A chloride channel | Q8BHY3 | HEK293 TMEM16A/YFP-H148Q/I152L, iodide quench fluorescence; active compounds read low | B-score at 10 µM | 340,000 compounds, 0.3% hits | AID 623877;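 active = fluorescence-ratio B-score plate-corrected deviation score at least 3 library SD below zero, with starting fluorescence score within 5 deviations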;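 note: channel opened by trigger with iodide after compound preincubation; score built on the fluorescence ratio of max minus min over baseline; more negative score means more quench and so TMEM16A activation or potentiation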
# CHOP inh: blocks CHOP induction under ER stress; 220,000 compounds, 3.8% hits; inhibition, % at 10 µM; CHO-K1 CHOP-promoter luciferase, tunicamycin-induced, 15-18 h; AID 2732;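 active = compounds that reduced the stress-induced luciferase reporter signal by more than about 70% of percent inhibition, limit read from the data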;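 note: 0% = tunicamycin plus vehicle and 100% = wells without tunicamycin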
# UPR CHOP act: apoptotic UPR (CHOP) activation; CHO-CHOP luciferase reporter, luminescence; percent of tunicamycin response over DMSO baseline; activation, % at 10 µM; 330,000 compounds, 0.34% hits;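 active = at 10 µM dose, activation of 40% or more, normalized to positive control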;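 note: 100% = tunicamycin at 10 µg/mL and 0% = DMSO alone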
#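 measured by = luciferase luminescence | assay system = CHO-CHOP cells, stable luciferase reporter of PERK-eIF2a-CHOP signalling | amount = 500 reporter cells seeded per well | timing = 6 h compound exposure at 37 °C after overnight seeding | controls = positive tunicamycin 10 µg/mL, negative DMSO alone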
# Hep lipid drop: modulators of hepatic lipid droplet formation | AML12 mouse hepatocytes, oleate lipid droplets, BODIPY imaging | inhibition, % at 6.5 µM | 240,000 compounds, 0.4% hits;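 active = lipid droplet intensity inhibited by at least 50%, with more than 500 cells counted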
#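 System: AML12 hepatocytes (mouse). Probe or stimulus: oleic acid at 100 µM to induce lipid droplet formation. Times: overnight treatment with compound plus oleate. Detection: Image-based BODIPY and DAPI two-channel analysis. Evaluation: percent inhibition of filter-corrected integrated lipid droplet intensity per well.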
# TMEM16A inh: blocks the mouse calcium-activated chloride channel TMEM16A | normalized B-score (activity score, 25-100; higher = stronger inhibition) at 10 µM | 310,000 compounds, 1.2% hits | HEK293 TMEM16A/YFP iodide influx fluorescence, ionomycin;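 active = ratio plate-corrected score three or more library SD toward inhibition, starting fluorescence score within five deviations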;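 note: score derived from kinetic fluorescence span divided by baseline fluorescence per well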
# XBP1 UPR activ: activators of adaptive arm of unfolded protein response (XBP1); CHO-XBP1 luciferase reporter, IRE1-XBP1 UPR activation, luminescence; percent of tunicamycin response, DMSO as zero; activation, % at 20 µM; 330,000 compounds, 0.33% hits; AID 463104;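 active = versus positive control, 20 µM dose yields 30% or more activation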;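 note: 100% = tunicamycin at 10 µg/mL and 0% = DMSO only wells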
#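 Material – CHO cell line with stable XBP1 luciferase reporter · Buffer or medium – F12 plus 10% FBS · Compound – single point, 20 µM final compound, 1% DMSO · Schedule – 16-18 h cell attachment at 37 °C, then 6 h compound exposure · Signal – Steady-Glo luminescence read · Benchmarks – high control tunicamycin 10 µg/mL final, low control DMSO vehicle only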
# Active calls of the source: *; i = inactive; . = not tested or not shown.
SMILES,TMEM16A act,CHOP inh,UPR CHOP act,Hep lipid drop,TMEM16A inh,XBP1 UPR activ
CSC1=NC(C)(C)C=C(/C=C/c2ccc(Cl)cc2Cl)N1,i,-25.0,0.1,-3.5,i,-1.9
CCOc1ccc(-n2c(C)c(C(=O)OC)c3cc(O)ccc32)cc1,i,81.0*,1.1,7.7,i,0.2
CC(OC(=O)/C(C#N)=C/c1ccco1)C(=O)N(C)c1ccccc1 (stereo not given),i,.,0.9,.,.,0.1
CCN=c1scc(-c2ccc3c(c2)NC(=O)CO3)n1N=C1CCCC1,i,.,-2.2,.,100*,-0.9
O=S(=O)(NCc1ccccc1)NCc1ccccc1,i,72.5*,0.3,3.8,i,0.9
CN(c1ccccc1)S(=O)(=O)c1cccc(NC(=O)c2cc(=O)c3ccccc3o2)c1,i,31.0,7.3,-3.3,i,1.8
COc1ccc(C)cc1NC(=O)C1CCCCN1S(=O)(=O)c1ccccc1 (stereo not given),i,.,1.6,.,.,-4.0
O=C(Nc1cc(Cl)ccc1O)c1snnc1-c1ccccc1,i,82.1*,-0.1,.,i,1.0
COc1ccc(CCC2(C)OCC(CCCCO)O2)cc1 (stereo not given),i,.,.,.,.,.
Cc1ccc(-c2nc(CNC(=O)c3ccco3)cs2)cc1,i,.,0.2,.,i,-6.8
CC(C(=O)Nc1ccc(C(N)=O)cc1)N1C(=O)c2ccccc2S1(=O)=O (stereo not given),i,.,1.5,.,i,-0.7
Cc1cccc(NC(=O)CSc2nc(COc3ccccc3)nc3ccccc23)c1C,i,27.9,-2.5,.,i,-1.2
CCOC(=O)Nc1ccc(Oc2ccccc2)cc1,i,73.5*,2.1,-2.5,i,7.9
CCOC(=O)C1=C(O)C(=O)NC(c2ccccc2)=C(OCC)C1,i,94.7*,3.5,-1.5,i,0.6
Cc1ccc(-c2nc(C#N)c(NCc3cccc4c3OCO4)o2)cc1,i,50.3,4.2,11.3,i,1.1
CCOc1ccc(NC(=O)CSc2nnc(COc3c(C)cccc3C)o2)cc1,i,87.0*,1.5,-17.9,i,-1.4
O=C(Nc1nc(-c2cccc3ccccc23)cs1)c1cnccn1,i,92.5*,1.0,3.5,i,0.1
COc1cc2c(cc1NC(=O)Nc1ccc(C)cc1)oc1ccccc12,i,58.6,1.6,-3.9,i,-0.9
CC/C(=N\NC(=O)c1ccc2c(c1)OCO2)C12CC3CC(CC(C3)C1)C2,-6.11*,76.9*,1.1,12.6,i,1.1
Cc1cccc(N2CCN(C(=O)c3cc4cc(F)ccc4[nH]3)CC2)c1C,i,.,0.7,-1.3,i,1.7
Cc1ccccc1OCC(=O)Nc1ccc2c(c1)C(=O)N(CCC(=O)O)C2=O,i,.,0.3,14.0,i,-1.2
Cc1noc(C)c1S(=O)(=O)N(C)C[C@H]1Oc2c(NS(=O)(=O)c3cn(C)cn3)cccc2C(=O)N([C@H](C)CO)C[C@@H]1C,.,.,1.0,.,.,-1.9
CCCCCc1cc(=O)oc2c(C(CCN3CCCC(C)C3)c3cc(OC)c(OC)c(OC)c3)c(OC)cc(OC)c12 (stereo not given),i,93.0*,21.4,19.2,i,10.1
O=C(CNC(=O)c1ccccc1Cl)N/N=C/c1ccc2c(c1)OCO2,i,.,3.6,-24.4,i,0.9
O=C(CCCCCN1C(=O)[C@@H]2Cc3ccccc3CN2C1=O)Nc1cccc(F)c1,i,.,-0.5,9.7,25*,-6.1
SMILES,TMEM16A act,CHOP inh,UPR CHOP act,Hep lipid drop,TMEM16A inh,XBP1 UPR activ
O=S(=O)(Nc1cc2nc3ccccc3nc2n1Cc1ccccc1)c1ccc(Cl)cc1,i,92.5*,.,4.0,i,.
CCN(CC)CCCCCCCCOC(=O)c1cc(OC)c(OC)c(OC)c1,i,0.9,-2.8,.,i,-4.6
C#CC(=O)N(c1ccc(OC)cc1OC)C(C(=O)NC1CCCC1)c1cccs1 (stereo not given),i,107.5*,-8.1,122.6*,i,-8.5
CCC(C)[C@H]1CNC(=S)N1CCC12CC3CC(CC(C3)C1)C2 (stereo not given in full),i,80.5*,0.9,0.7,i,-2.6
COC(=O)c1ccccc1NC(=O)C1=CC(c2cccs2)=NS(=O)(=O)N1C,i,.,0.8,-4.6,i,0.9
O=C(CCCCCNc1nc(=S)[nH]c2ccccc12)NCCc1ccc(Cl)cc1,i,83.5*,-0.2,2.2,i,-2.1
